Measurements taken from ChEMBL document CHEMBL4431397, “T-3364366 Targets the Desaturase Domain of Delta-5 Desaturase with Nanomolar Potency and a Multihour Residence Time” (ACS Med Chem Lett, 2016).
Activity calls are given as the source filed them. The calls are words filed in the database; no cut-off is given here.

Columns and labels:
[1] = target: Acyl-CoA (8-3)-desaturase (Rattus norvegicus) (UniProt Q920R3); assay: Displacement of [3H]T-3364366 from D5D in Sprague-Dawley rat liver microsomes after 150 mins by liquid scintillation counting
Acyl-CoA (8-3)-desaturase (Rattus norvegicus), sequence (Q920R3 whole entry, looked up): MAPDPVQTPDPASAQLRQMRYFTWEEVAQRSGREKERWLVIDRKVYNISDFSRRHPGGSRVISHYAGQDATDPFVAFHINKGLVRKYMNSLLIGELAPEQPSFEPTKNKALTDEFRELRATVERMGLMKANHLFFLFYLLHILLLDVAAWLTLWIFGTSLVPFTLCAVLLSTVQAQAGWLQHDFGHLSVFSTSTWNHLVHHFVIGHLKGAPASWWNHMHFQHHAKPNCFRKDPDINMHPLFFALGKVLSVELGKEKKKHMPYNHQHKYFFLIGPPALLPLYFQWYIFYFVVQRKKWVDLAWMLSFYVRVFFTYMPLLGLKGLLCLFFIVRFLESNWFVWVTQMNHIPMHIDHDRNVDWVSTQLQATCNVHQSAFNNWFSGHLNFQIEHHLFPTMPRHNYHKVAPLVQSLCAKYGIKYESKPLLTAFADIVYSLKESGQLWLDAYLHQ
In short: (§1)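 Filter binding with [³H]T-3364366 as probe on rat liver microsomes, incubated 150 min. Specific binding is total minus nonspecific. In displacement runs, DMSO serves as 100% and 10 μM nonlabeled T-3364366 as 0%. Mean ± SEM, n = 3; apparent Kd reported with 95% CI.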

[2] = target: T1, Acyl-CoA (8-3)-desaturase (Rattus norvegicus, UniProt Q920R3); assay: Binding affinity to D5D in Sprague-Dawley rat liver microsomes after 150 mins by liquid scintillation counting; conditions: read-out: Kd(app); in short: as §1
T1 sequence (Q920R3 whole entry): as the sequence (Q920R3 whole entry, looked up) above

[3] = target: T2, Acyl-CoA (8-3)-desaturase (Homo sapiens, UniProt O60427); assay: Inhibition of D5D in human HepG2 cells using [14C]DGLA as substrate preincubated for 30 mins followed by substrate addition measured after 3 hrs; assay type: cell-based
[4] = target: T1, Acyl-CoA (8-3)-desaturase; assay: Inhibition of D5D in Sprague-Dawley rat liver microsomes using [14C]DGLA as substrate preincubated for 5 mins measured after 120 mins
[5] = MRT in mouse at 0.10 mg/kg, iv administered in cassette mode; assay type: ADME, organism-based; conditions: in vivo, 0.1 mg/kg
In short: (§2)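 Mouse cassette dosing, n = 3 per group. Given iv at 0.10 mg/kg or orally. Plasma AUC taken over 0–8 h. Total clearance, Vdss and MRT derived from the iv arm. Bioavailability F computed as a percentage.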

[6] = Total clearance in mouse at 0.10 mg/kg, iv administered in cassette mode; assay type: ADME, organism-based; conditions: in vivo, 0.1 mg/kg; in short: as §2
[7] = target: T2, Acyl-CoA (8-3)-desaturase; assay: Binding affinity to recombinant wild type D5D (unknown origin) expressed in baculovirus at 5 to 25 nM after 150 mins by liquid scintillation counting
[8] = MRT in mouse at 1 mg/kg, po administered in cassette mode; assay type: ADME, organism-based; conditions: in vivo
Acyl-CoA 6-desaturase = Acyl-CoA 6-desaturase (Rattus norvegicus, UniProt Q9Z122); assay: Inhibition of D6D in Sprague-Dawley rat liver microsomes using [14C]LA as substrate preincubated for 5 mins measured after 30 mins
Acyl-CoA 6-desaturase, sequence (Q9Z122 whole entry): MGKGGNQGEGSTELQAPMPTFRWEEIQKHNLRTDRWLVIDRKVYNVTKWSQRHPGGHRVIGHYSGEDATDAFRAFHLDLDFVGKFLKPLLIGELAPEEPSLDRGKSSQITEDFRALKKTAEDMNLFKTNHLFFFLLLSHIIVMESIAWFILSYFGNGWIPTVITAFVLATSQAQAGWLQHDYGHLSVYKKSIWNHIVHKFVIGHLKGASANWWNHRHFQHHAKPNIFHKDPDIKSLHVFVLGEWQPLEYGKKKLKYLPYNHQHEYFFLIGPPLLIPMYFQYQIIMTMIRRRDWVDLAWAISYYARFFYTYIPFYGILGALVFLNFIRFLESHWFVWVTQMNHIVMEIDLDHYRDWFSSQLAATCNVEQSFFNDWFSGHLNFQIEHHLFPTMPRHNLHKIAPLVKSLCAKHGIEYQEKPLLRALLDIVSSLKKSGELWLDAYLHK

[9] = AUC(0 to 8 hrs) in mouse at 1 mg/kg, po administered in cassette mode; assay type: ADME, organism-based; set-up: dose 1 mg/kg, route oral; conditions: in vivo; in short: as §2
[10] = target: Acyl-CoA (8-3)-desaturase (Rattus norvegicus) (UniProt Q920R3); assay: Binding affinity to D5D in Sprague-Dawley rat liver microsomes at 1.2 to 20 nM measured up to 2.5 hrs by liquid scintillation counting; conditions: TDE = time-dependent effect
In short: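 Time course: various [³H]T-3364366 concentrations incubated with microsomal D5D. Specific binding determined at several time points up to 2.5 h.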

[11] = target: Acyl-CoA (8-3)-desaturase (Rattus norvegicus) (UniProt Q920R3); assay: Reversible binding affinity to D5D in Sprague-Dawley rat liver microsomes assessed as compound bound to protein at 6 nM preincubated for 150 mins followed by 2 fold dilution by 10 uM of T-3364366 measured after 21 hrs by liquid scintillation counting relative to control
In short: (§3)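 Binary complex formed by preincubating [³H]T-3364366 (6.0 nM) with microsomal D5D for 150 min. Mixture then diluted 2-fold with excess nonlabeled T-3364366 (10 μM) to block rebinding. Residual specific binding followed over time to 21 h. Dissociation half-life fitted with 95% CI, without correcting for time-dependent loss of binding.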

[12] = Volume of distribution in steady state in mouse at 0.10 mg/kg, iv administered in cassette mode; assay type: ADME, organism-based; conditions: in vivo, 0.1 mg/kg, read-out: Vdss; in short: as §2
Homo sapiens = species on record: Homo sapiens; assay: Binding affinity to recombinant D6Db5 (1 to 100 residues)/D5Ddes (100 to 444 residues) domain swapped mutant (unknown origin) expressed in baculovirus at 5 to 25 nM after 150 mins by liquid scintillation counting
[13] = Oral bioavailability in mouse at 1 mg/kg administered in cassette mode; assay type: ADME, organism-based; conditions: in vivo; in short: as §2
[14] = AUC(0 to 8 hrs) in mouse at 0.10 mg/kg, iv administered in cassette mode; assay type: ADME, organism-based; set-up: dose 0.1 mg/kg, route intravenous; conditions: in vivo, 0.1 mg/kg; in short: as §2
[15] = target: Acyl-CoA (8-3)-desaturase (Rattus norvegicus) (UniProt Q920R3); assay: Reversible binding affinity to D5D in Sprague-Dawley rat liver microsomes after 150 mins in presence of trichloroacetate by liquid scintillation counting
[16] = target: Acyl-CoA (8-3)-desaturase (Rattus norvegicus) (UniProt Q920R3); assay: Reversible binding affinity to D5D in Sprague-Dawley rat liver microsomes assessed as dissociation half life at 6 nM preincubated for 150 mins followed by 2 fold dilution by 10 uM of T-3364366 by liquid scintillation counting; in short: as §3
[17] = target: T1, Acyl-CoA (8-3)-desaturase; assay: Inhibition of D5D in rat RLN10 cells using [14C]DGLA as substrate preincubated for 30 mins followed by substrate addition measured after 3 hrs; assay type: cell-based
Acyl-CoA desaturase 1 = target: T3, Acyl-CoA desaturase 1 (Rattus norvegicus, UniProt P07308); assay: Inhibition of SCD in Sprague-Dawley rat liver microsomes using [14C]stearoyl-CoA as substrate preincubated for 5 mins measured after 30 mins
T3 sequence (P07308 whole entry): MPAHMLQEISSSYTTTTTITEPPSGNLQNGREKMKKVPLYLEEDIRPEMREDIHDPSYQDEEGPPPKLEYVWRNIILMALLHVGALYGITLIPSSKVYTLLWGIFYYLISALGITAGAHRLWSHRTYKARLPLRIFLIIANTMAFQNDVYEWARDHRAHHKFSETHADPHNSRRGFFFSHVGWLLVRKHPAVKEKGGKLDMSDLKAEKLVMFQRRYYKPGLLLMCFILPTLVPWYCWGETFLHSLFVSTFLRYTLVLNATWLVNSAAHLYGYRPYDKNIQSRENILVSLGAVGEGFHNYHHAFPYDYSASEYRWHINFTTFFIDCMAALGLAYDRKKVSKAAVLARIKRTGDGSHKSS

[18] = target: T2, Acyl-CoA (8-3)-desaturase; assay: Inhibition of D5D in human HepG2 cells using [14C]DGLA as substrate assessed as suppression of [14C]AA production at 10 uM preincubated for 3 hrs followed by compound washout and addition of substrate measured after 4 hrs by liquid scintillation counting; assay type: cell-based
In short: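 HepG2 cells treated with compound for 3 h, then washed three times. Cells pulsed with [¹⁴C]DGLA and incubated a further 4 h. [¹⁴C]AA production normalized: DMSO as 100%, 10 μM T-3364366 without washout as 0%. Mean ± SEM, n = 4.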

[19] = target: Acyl-CoA (8-3)-desaturase (Rattus norvegicus) (UniProt Q920R3); assay: Displacement of [3H]T-3364366 from D5D in Sprague-Dawley rat liver microsomes at high concentrations after 150 mins by liquid scintillation counting; in short: as §1
[20] = target: T2, Acyl-CoA (8-3)-desaturase; assay: Ratio of inhibition of D5D in human HepG2 cells preincubated for 30 mins followed by [14C]DGLA substrate addition measured after 3 hrs to inhibition of D5D in human HepG2 cells assessed as inhibition of [14C]AA production preincubated for 3 hrs followed by compound washout and addition of [14C]DGLA substrate measured after 4 hrs; assay type: cell-based

Cc1cn([C@H]2C[C@@H](O)[C@@H](COC(c3ccccc3)(c3ccccc3)c3ccccc3)O2)c(=O)[nH]c1=O
inhibition [1]: Active

COc1ccc(OC)c(NC(=O)Nc2cccc(F)c2)c1
inhibition [1]: Active

Cc1ccc2c(c1)Nc1cc(C)ccc1CC2
inhibition [1]: Active

CC(=O)NCCSc1nc2cscc2c(=O)n1-c1ccc(OCC(F)(F)F)cc1
Kd [2]: 2.7 nM
IC50 [3]: 1.9 nM
IC50 [4]: 19 nM
MRT [5]: 39 min
clearance [6]: 25 mL/min/kg
Activity [7]: Active
MRT [8]: 1.8 h
IC50 (Acyl-CoA 6-desaturase): 6.2 µM
AUC(0-t) at 6 h [9]: 260 ng·h/mL
Activity [10]: Tde
Activity [11]: < 10%
Vd [12]: 1.1 L/kg
Activity (Homo sapiens): Active
bioavailability [13]: 41%
AUC(0-t) at 6 h [14]: 65 ng·h/mL
Activity [15]: Active
T1/2 [16]: 2 h
IC50 [17]: 2.1 nM
IC50 (Acyl-CoA desaturase 1): > 10 µM
inhibition [18]: Active

N#CC(CCCN1CCN(/N=C/c2cccnc2)CC1)(c1ccccc1)c1ccccc1
inhibition [19]: Active

Nc1ccccc1C(=O)Nc1cccc(Cl)c1
Ratio [20]: 1000
IC50 [3]: 29 nM
IC50 [4]: 160 nM
IC50 (Acyl-CoA 6-desaturase): > 10 µM
inhibition [1]: Active
IC50 [17]: 26 nM
IC50 (Acyl-CoA desaturase 1): > 10 µM
